The values that follow come from ChEMBL document CHEMBL4393725, “Design and synthesis of novel xanthone-triazole derivatives as potential antidiabetic agents: α-Glucosidase inhibition and glucose uptake promotion” (Eur J Med Chem, 2019).

Activity calls are given as the source filed them. No cut-off for these calls is given here.

One data set has as its target Alpha glucosidase (Homo sapiens, UniProt O43451+P10253+P14410+Q2M2H8). Description: Inhibition of alpha-glucosidase (unknown origin) using PNP glucoside as substrate preincubated for 30 mins followed by substrate addition further incubated for 1 min by spectrophotometry. It is filed as protein assay. The method in brief:
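Yeast α-glucosidase with p-nitrophenyl-α-D-glucopyranoside substrate in 50 mM phosphate buffer, pH 6.8, with 5% v/v DMSO. Inhibitor and enzyme were preincubated for 30 min at 37 °C, then the reaction ran for 1 min at 37 °C, read at 400 nm. IC50 came from five concentrations bracketing a preliminary estimate, each measured three times in parallel; mean ± SD.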

In data set [1] the test system is HepG2. Description: Induction of glucose uptake in human HepG2 cells at 0.625 to 2.5 uM incubated for 24 hrs in low glucose medium. Type of data set: functional, cell-based. The method in brief:
(§1)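 HepG2 cells in high-glucose DMEM with 10% FBS and antibiotics, seeded at 5000 cells/well for 24 h. They were washed with low-glucose DMEM and PBS, then treated for 24 h in low-glucose DMEM with 2% FBS at 0.625, 1.25 or 2.5 μM. Glucose left in the medium was measured with a glucose kit. Rosiglitazone was the positive control.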

Another data set concerns L02. Description: Cytotoxicity against human LO2 cells assessed as reduction in cell viability incubated for 44 hrs by MTT assay. It is filed as cell-based. The note with it: L02, 44 h. The gist of the method: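 LO2 human hepatocytes in DMEM with 10% FBS, penicillin and streptomycin at 37 °C, 5% CO2. Plated at 5000 cells/well for 24 h, then exposed to a range of concentrations for 44 h. MTT was added for 4 h, formazan dissolved in DMSO, and A490 read. Viability = A treated/A control × 100%. IC50 is the concentration giving 50% viability loss, as mean ± SD.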
For orientation: Tetrazolium dyes change colour on reduction, which living cells bring about.

In a further data set the test system is HepG2 (Homo sapiens). In words: Cytotoxicity against human HepG2 cells assessed as effect on cell survival at 0.625 to 2.5 uM incubated for 44 hrs by MTT assay. The settings on record: HepG2, 44 h.
For data set [2], the system named is Alpha-glucosidase (Saccharomyces cerevisiae). In words: Noncompetitive inhibition of alpha-glucosidase (Saccharomyces cerevisiae) at 0 to 10 uM using PNP glycoside as substrate preincubated for 30 mins followed by substrate addition further incubated for 1 min by Lineweaver-Burk plot analysis.
Data set [3] shares this test system. In words: Noncompetitive inhibition of alpha-glucosidase (Saccharomyces cerevisiae) at 0 to 6 uM using PNP glycoside as substrate preincubated for 30 mins followed by substrate addition further incubated for 1 min by Lineweaver-Burk plot analysis.
Data set [4] has the same test system. In words: Noncompetitive inhibition of alpha-glucosidase (Saccharomyces cerevisiae) at 0 to 3.5 uM using PNP glycoside as substrate preincubated for 30 mins followed by substrate addition further incubated for 1 min by Lineweaver-Burk plot analysis.
In data set [5] the test system is HepG2. Description: Induction of glucose uptake in human HepG2 cells at 2.5 uM incubated for 24 hrs in low glucose medium relative to control. Type of data set: functional. The method in brief: as §1
Data set [6] has as its system HepG2. In words: Induction of glucose uptake in human HepG2 cells at 0.625 uM incubated for 24 hrs in low glucose medium relative to control. Type of data set: functional. The method in brief: as §1
For data set [7], the system named is HepG2. In words: Induction of glucose uptake in human HepG2 cells incubated for 24 hrs in low glucose medium. It is filed as functional, cell-based. The method in brief: as §1
Data set [8] deals with HepG2. In words: Induction of glucose uptake in human HepG2 cells at 1.25 uM incubated for 24 hrs in low glucose medium relative to control. Type of data set: functional. The gist of the method:
as §1

Data set [9] relates to Alpha-glucosidase (Saccharomyces cerevisiae). In words: Noncompetitive inhibition of alpha-glucosidase (Saccharomyces cerevisiae) at 0 to 9 uM using PNP glycoside as substrate preincubated for 30 mins followed by substrate addition further incubated for 1 min by Lineweaver-Burk plot analysis.
Data set [10] relates to HepG2. Description: Induction of glucose uptake in human HepG2 cells at 0.625 to 2.5 uM incubated for 24 hrs in low glucose medium relative to control. Type of data set: functional. The gist of the method: as §1
The test system of data set [11] is Alpha-glucosidase (Saccharomyces cerevisiae). Description: Noncompetitive inhibition of alpha-glucosidase (Saccharomyces cerevisiae) at 0 to 4 uM using PNP glycoside as substrate preincubated for 30 mins followed by substrate addition further incubated for 1 min by Lineweaver-Burk plot analysis.

With `O=C(Cn1cc(COc2cc(O)c3c(=O)c4ccc(Br)cc4oc3c2)nn1)Nc1ccc(O)cc1O`, the IC50 (as a rule, the concentration at which inhibition is half-maximal) stood at 5.87 µM on Alpha glucosidase and 74 µM in the data set on L02. The result in the data set on HepG2 [1] was inactive. Further, the Activity entry in the data set on HepG2 (Homo sapiens) is reported as “Non-Toxic”. In addition, the inhibition entry in [2] was “Active”.
As for `COc1ccc(NC(=O)Cn2cc(COc3cc(OC(C)=O)c4c(=O)c5ccc(OC)cc5oc4c3)nn2)c(OC)c1`, the IC50 against Alpha glucosidase was 33.16 µM; in the data set with L02, over 100 µM.
For `O=C(Cn1cc(COc2cc(O)c3c(=O)c4cc(O)ccc4oc3c2)nn1)Nc1ccc(O)c(O)c1`, the IC50 on Alpha glucosidase is 7.06 µM; in the data set with L02, over 100 µM. Further, the result with HepG2 [1] was inactive. Moreover, the Activity entry in the data set on HepG2 (Homo sapiens) was “Non-Toxic”.
Turning to `COc1ccc(NC(=O)Cn2cc(COc3cc(OC(C)=O)c4c(=O)c5cc(OC)ccc5oc4c3)nn2)c(OC)c1`, the IC50 against Alpha glucosidase is 42.6 µM; in the data set with L02 it was over 100 µM.
Taken in the same sequence, the figures for `COc1ccc(NC(=O)Cn2cc(COc3cc(O)c4c(=O)c5cc(Br)ccc5oc4c3)nn2)cc1OC` were 29.84 µM and over 100 µM.
In the case of `O=C(Cn1cc(COc2cc(O)c3c(=O)c4cc(Br)ccc4oc3c2)nn1)Nc1ccc(O)c(O)c1`, the IC50 on Alpha glucosidase is 3.17 µM; with L02, over 100 µM. Also, the result with HepG2 [1] was Active. Besides, the inhibition entry in data set [3] is “Active”. Besides, the Activity result in the data set with HepG2 (Homo sapiens) is given as “Non-Toxic”.
With `COc1ccc(NC(=O)Cn2cc(COc3cc(O)c4c(=O)c5ccc(Br)cc5oc4c3)nn2)c(OC)c1`, the IC50 at Alpha glucosidase is 2.78 µM; with L02, over 100 µM. Besides, the result with HepG2 [1] was Active. The inhibition entry in [4] was “Active”. For the same molecule, the Activity entry with HepG2 (Homo sapiens) is given as “Non-Toxic”.
Turning to `COc1ccc(NC(=O)Cn2cc(COc3cc(O)c4c(=O)c5cc(Br)ccc5oc4c3)nn2)c(OC)c1`, the IC50 against Alpha glucosidase is 3.07 µM; in the data set with L02, over 100 µM. The outcome with HepG2 [1] was inactive. The inhibition entry in data set [3] was “Active”. Further, the Activity result with HepG2 (Homo sapiens) is on record as “Non-Toxic”.
Turning to `COc1ccc(NC(=O)Cn2cc(COc3cc(OC(C)=O)c4c(=O)c5cc(Br)ccc5oc4c3)nn2)cc1OC`, the IC50 on Alpha glucosidase is 32.33 µM; in the data set with L02, over 100 µM.
Regarding `O=C(Cn1cc(COc2cc(O)c3c(=O)c4cc(O)ccc4oc3c2)nn1)Nc1ccc(O)cc1O`, the IC50 on Alpha glucosidase was 15.62 µM; with L02 it was over 100 µM.
Regarding `COc1ccc2oc3cc(OCc4cn(CC(=O)Nc5ccc(OC)c(OC)c5)nn4)cc(O)c3c(=O)c2c1`, the IC50 against Alpha glucosidase and in the data set on L02 was over 100 µM each time.
Regarding `COc1ccc(NC(=O)Cn2cc(COc3cc(OC(C)=O)c4c(=O)c5cc(Br)ccc5oc4c3)nn2)c(OC)c1`, the IC50 is 12.13 µM against Alpha glucosidase and 80.7 µM in the data set on L02. In the data set with HepG2 [1], the outcome was inactive. In addition, the Activity entry with HepG2 (Homo sapiens) is recorded as “Non-Toxic”.
Regarding `COc1ccc(NC(=O)Cn2cc(COc3cc(OC(C)=O)c4c(=O)c5ccc(Br)cc5oc4c3)nn2)c(OC)c1`, the IC50 against Alpha glucosidase is 12.78 µM; in the data set with L02, over 100 µM. The Activity in the data set on HepG2 [5] was 163%; with HepG2 [6] it was 61%; in the data set with HepG2 [7], “Dose-dependent effect”; in the data set on HepG2 [8], 90%; in the data set with HepG2 (Homo sapiens) it was “Non-Toxic”.
For `COc1ccc2c(=O)c3c(O)cc(OCc4cn(CC(=O)Nc5ccc(OC)c(OC)c5)nn4)cc3oc2c1`, the IC50 is 15.9 µM against Alpha glucosidase and over 100 µM with L02.
Turning to `O=C(Cn1cc(COc2cc(O)c3c(=O)c4ccc(Br)cc4oc3c2)nn1)Nc1ccc(O)c(O)c1`, the IC50 against Alpha glucosidase was 5.23 µM; in the data set on L02, over 100 µM. In addition, the Activity entry in the data set with HepG2 [7] was “Dose-dependent effect”; in the data set on HepG2 (Homo sapiens), “Non-Toxic”. Further, the inhibition entry in data set [9] is “Active”.
Turning to `COc1ccc2c(=O)c3c(OC(C)=O)cc(OCc4cn(CC(=O)Nc5ccc(OC)c(OC)c5)nn4)cc3oc2c1`, the values for the IC50 on Alpha glucosidase and in the data set on L02 were 98.63 µM and over 100 µM, respectively.
For the molecule `CN(CCOc1ccc(CC2SC(=O)NC2=O)cc1)c1ccccn1` (stereo unspecified) [ROSIGLITAZONE], the Activity in the data set with HepG2 [10] stood at 50%.
Consider `COc1ccc(NC(=O)Cn2cc(COc3cc(O)c4c(=O)c5cc(OC)ccc5oc4c3)nn2)c(OC)c1`, for which the figures for the IC50 against Alpha glucosidase and in the data set on L02 were 8.31 µM and 65.4 µM, respectively. Besides, the result with HepG2 [1] was inactive. Moreover, the Activity entry in the data set on HepG2 (Homo sapiens) is “Non-Toxic”.
Take `COc1ccc(NC(=O)Cn2cc(COc3cc(O)c4c(=O)c5ccc(OC)cc5oc4c3)nn2)c(OC)c1`: the IC50 at Alpha glucosidase was found to be 2.06 µM; with L02 it was 89.1 µM. Besides, the Activity result is “Dose-dependent effect” in the data set with HepG2 [7] and “Non-Toxic” with HepG2 (Homo sapiens). For the same molecule, the inhibition result in [11] was “Active”.
Regarding `O=C(Cn1cc(COc2cc(O)c3c(=O)c4ccc(O)cc4oc3c2)nn1)Nc1ccc(O)cc1O`, the IC50 against Alpha glucosidase is 17.61 µM; with L02 it was over 100 µM.
In the same order, the values of `COc1ccc(NC(=O)Cn2cc(COc3cc(OC(C)=O)c4c(=O)c5ccc(Br)cc5oc4c3)nn2)cc1OC` are 26.11 µM and 25.9 µM.
Regarding “2-(4-(((7-bromo-1-hydroxy-9-oxo-9H-xanthen-3-yl)oxy)methyl)-1H-1,2,3-triazol-1-yl)-N-(2,4-dihydroxyphenyl)acetamide”, the result in the data set with HepG2 [1] was Active.
As to `COc1ccc2oc3cc(OCc4cn(CC(=O)Nc5ccc(OC)c(OC)c5)nn4)cc(OC(C)=O)c3c(=O)c2c1`, the IC50 on Alpha glucosidase is over 100 µM; with L02, 24.9 µM.
For `O=C(Cn1cc(COc2cc(O)c3c(=O)c4ccc(O)cc4oc3c2)nn1)Nc1ccc(O)c(O)c1`, the IC50 at Alpha glucosidase was 6.13 µM; in the data set on L02, over 100 µM. Besides, the Activity result with HepG2 [7] was “Dose-dependent effect”; in the data set on HepG2 (Homo sapiens), “Non-Toxic”.
For `COc1ccc(NC(=O)Cn2cc(COc3cc(O)c4c(=O)c5ccc(Br)cc5oc4c3)nn2)cc1OC`, the IC50 against Alpha glucosidase was 11.82 µM; with L02, over 100 µM.
Consider `O=c1c2ccccc2oc2cc(O)cc(O)c12`, for which, in the data set with HepG2 [1], the outcome was inactive. In addition, in the data set with HepG2 (Homo sapiens), the Activity entry is “Non-Toxic”.
